{"source": "ChEMBL document CHEMBL4342521", "about": "(J Med Chem, 2020)", "key": {"[1]": {"test_system": "BT-549", "test": "Antiproliferative activity against human BT549 cells assessed as reduction in cell viability after 48 hrs by CellTiter-Blue assay", "assay_type": "functional", "conditions": "BT-549, 48 h, read-out: LC50 (the source's name)", "summary_of_the_method": "(§1)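 Cells grown in RPMI1640 with 10% FBS at 37 °C, 5% CO₂. 5,000–10,000 cells/well were pre-incubated overnight, and a time-zero CellTiter-Blue read was taken. Six 10-fold dilutions (top final 10 μM) were applied for 48 h, followed by 0.125 mg/mL CellTiter-Blue for 2–4 h. Resorufin fluorescence was read at ex 560/em 590 nm. […] Triplicates.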"}, "[2]": {"test_system": "MV4-11", "test": "Induction of apoptosis in human MV4-11 cells assessed as cell death at 200 nM after 24 hrs in presence of 50 uM z-VAD by CellTiter-blue dye based spectrophotometric analysis", "assay_type": "functional", "summary_of_the_method": "(§2)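 MV4-11 cells grown 12 h, then given 200 nM test agent alone or with z-VAD, chloroquine (5 μM) or wortmannin (100 nM) for 24 h. Viability by CellTiter-Blue (0.125 mg/mL, 2–4 h), resorufin fluorescence 560/590 nm, compared with t = 0 wells; n = 3.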"}, "[3]": {"test_system": "NCI-H522", "test": "Antiproliferative activity against human NCI-H522 cells assessed as reduction in cell viability after 48 hrs by CellTiter-Blue assay", "assay_type": "functional", "conditions": "NCI-H522, 48 h, read-out: LC50 (the source's name)", "summary_of_the_method": "as §1"}, "[4]": {"test_system": "HCC 2998", "test": "Antiproliferative activity against human HCC2998 cells assessed as reduction in cell viability after 48 hrs by CellTiter-Blue assay", "assay_type": "functional", "conditions": "HCC 2998, 48 h, read-out: LC50 (the source's name)", "summary_of_the_method": "as §1"}, "[5]": {"test_system": "IGROV-1", "test": "Antiproliferative activity against human IGROV1 cells assessed as reduction in cell viability after 48 hrs by CellTiter-Blue assay", "assay_type": "functional", "conditions": "IGROV-1, 48 h, read-out: LC50 (the source's name)", "summary_of_the_method": "as §1"}, "[6]": {"test_system": "MV4-11", "test": "Inhibition of autophagy in human MV4-11 cells assessed as cell death at 200 nM after 24 hrs in presence of 5 uM of chloroquine by CellTiter-blue dye based spectrophotometric analysis", "assay_type": "functional", "summary_of_the_method": "as §2"}, "[7]": {"molecular_target": "T1, Protein deacetylase HDAC6 (Homo sapiens, UniProt Q9UBN7)", "T1 sequence (Q9UBN7 whole entry)": "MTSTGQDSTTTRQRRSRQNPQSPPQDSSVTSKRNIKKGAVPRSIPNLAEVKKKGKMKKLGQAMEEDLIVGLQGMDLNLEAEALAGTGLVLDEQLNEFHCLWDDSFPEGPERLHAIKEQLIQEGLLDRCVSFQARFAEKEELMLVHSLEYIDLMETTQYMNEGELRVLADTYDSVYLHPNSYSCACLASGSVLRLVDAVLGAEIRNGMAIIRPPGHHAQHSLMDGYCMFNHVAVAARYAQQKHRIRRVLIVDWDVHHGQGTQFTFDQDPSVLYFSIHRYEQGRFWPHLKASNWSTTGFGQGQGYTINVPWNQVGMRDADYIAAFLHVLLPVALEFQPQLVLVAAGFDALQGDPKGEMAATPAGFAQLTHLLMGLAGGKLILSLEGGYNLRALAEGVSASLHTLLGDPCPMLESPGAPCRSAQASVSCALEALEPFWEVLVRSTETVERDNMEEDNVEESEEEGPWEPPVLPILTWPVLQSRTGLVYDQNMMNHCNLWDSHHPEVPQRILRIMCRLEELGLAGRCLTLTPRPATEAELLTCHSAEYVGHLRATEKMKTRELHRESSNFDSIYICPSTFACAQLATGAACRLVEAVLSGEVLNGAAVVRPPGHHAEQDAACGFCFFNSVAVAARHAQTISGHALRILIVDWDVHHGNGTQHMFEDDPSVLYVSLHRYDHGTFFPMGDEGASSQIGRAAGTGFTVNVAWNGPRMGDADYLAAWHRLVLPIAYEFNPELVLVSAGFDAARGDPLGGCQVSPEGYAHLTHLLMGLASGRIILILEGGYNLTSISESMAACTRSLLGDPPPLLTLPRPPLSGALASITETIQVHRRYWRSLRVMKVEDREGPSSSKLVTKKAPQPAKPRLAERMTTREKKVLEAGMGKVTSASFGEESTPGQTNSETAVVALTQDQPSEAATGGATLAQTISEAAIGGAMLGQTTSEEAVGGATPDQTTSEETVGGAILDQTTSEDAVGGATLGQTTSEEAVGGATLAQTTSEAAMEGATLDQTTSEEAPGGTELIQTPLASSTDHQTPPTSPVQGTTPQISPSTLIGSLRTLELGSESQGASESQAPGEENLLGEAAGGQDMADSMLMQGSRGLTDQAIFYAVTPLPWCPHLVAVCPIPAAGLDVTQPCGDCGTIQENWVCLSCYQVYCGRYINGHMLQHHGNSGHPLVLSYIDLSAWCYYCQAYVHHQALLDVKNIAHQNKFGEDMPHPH", "test": "Inhibition of recombinant HDAC6 (unknown origin) using Boc-Lys(acetyl)-AMC as substrate preincubated for 1 hr followed by substrate addition and measured after 2 hrs by fluorescence based micro plate reader analysis"}, "[8]": {"test_system": "HL-60", "test": "Induction of autophagy in p53 null human HL60 cells harboring wild type FLT3 assessed as LC-3 degradation at 50 to 200 nM after 24 hrs by Western blot analysis", "assay_type": "functional, cell-based", "summary_of_the_method": "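Cells (1,500,000 per well) grown 12 h, then drug-treated as specified. Lysed in RIPA buffer, sonicated, centrifuged, protein normalized by BCA. Run on 4–12% Bis-Tris gels in MES, transferred, probed overnight at 4 °C with primary antibodies at 1/1000. Actin served as reference for LC3-II quantitation.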"}, "[9]": {"test_system": "HOP-92", "test": "Antiproliferative activity against human HOP92 cells assessed as reduction in cell viability after 48 hrs by CellTiter-Blue assay", "assay_type": "functional", "conditions": "HOP-92, 48 h, read-out: LC50 (the source's name)", "summary_of_the_method": "as §1"}, "[10]": {"test_system": "MV4-11", "test": "Antiproliferative activity agaisnt human MV4-11 cells expressing wild type p53/FLT3-ITD mutant assessed as cell death at 10 uM after 48 hrs by CellTiter-blue assay", "assay_type": "functional, cell-based"}, "[11]": {"test_system": "UACC-62", "test": "Antiproliferative activity against human UACC62 cells assessed as reduction in cell viability after 48 hrs by CellTiter-Blue assay", "assay_type": "functional", "conditions": "UACC-62, 48 h, read-out: LC50 (the source's name)", "summary_of_the_method": "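NCI-60 panel lines grown in RPMI1640 with 10% FBS at 37 °C, 5% CO₂. Seeded at 5,000–10,000 cells/well and pre-incubated overnight. Exposed for 48 h to six 10-fold dilutions (top final 10 μM), with a time-zero plate read at dosing. CellTiter-Blue (0.125 mg/mL) for 2–4 h, fluorescence 560/590 nm, triplicate curves.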"}, "[12]": {"test_system": "OVCAR-4", "test": "Antiproliferative activity against human OVCAR4 cells assessed as reduction in cell viability after 48 hrs by CellTiter-Blue assay", "assay_type": "functional", "conditions": "OVCAR-4, 48 h, read-out: LC50 (the source's name)", "summary_of_the_method": "as §1"}, "[13]": {"test_system": "Hs-578T", "test": "Antiproliferative activity against human Hs 578T cells assessed as reduction in cell viability after 48 hrs by CellTiter-Blue assay", "assay_type": "functional", "conditions": "read-out: LC50 (the source's name)", "summary_of_the_method": "as §1"}, "[14]": {"test_system": "HOP-62", "test": "Antiproliferative activity against human HOP62 cells assessed as reduction in cell viability after 48 hrs by CellTiter-Blue assay", "assay_type": "functional", "conditions": "HOP-62, 48 h, read-out: LC50 (the source's name)", "summary_of_the_method": "as §1"}}, "note": "Calls of active or inactive are those of the source. The calls are words filed in the database; no cut-off is given here.", "data": [{"smiles": "CCCNNC(=O)/C=C/c1ccc(CNCCc2c(C)[nH]c3ccccc23)cc1.O=C(O)C(F)(F)F", "values": [{"measurement": "CC50", "setting": "[1]", "result": "> 10", "unit": "µM"}, {"measurement": "Activity", "setting": "[2]", "result": "inactive"}, {"measurement": "CC50", "setting": "[3]", "result": "> 10", "unit": "µM"}, {"measurement": "CC50", "setting": "[4]", "result": 1.76, "unit": "µM"}, {"measurement": "CC50", "setting": "[5]", "result": "> 10", "unit": "µM"}, {"measurement": "inhibition", "setting": "[6]", "result": "inactive"}, {"measurement": "IC50", "setting": "[7]", "result": "> 50", "unit": "µM"}, {"measurement": "Activity", "setting": "[8]", "result": "inactive"}, {"measurement": "CC50", "setting": "[9]", "result": "> 10", "unit": "µM"}, {"measurement": "Activity", "setting": "[10]", "result": "Active"}, {"measurement": "CC50", "setting": "[11]", "result": 0.589, "unit": "µM"}, {"measurement": "CC50", "setting": "[12]", "result": "> 10", "unit": "µM"}, {"measurement": "CC50", "setting": "[13]", "result": "> 10", "unit": "µM"}, {"measurement": "CC50", "setting": "[14]", "result": "> 10", "unit": "µM"}]}]}
